The results in this text go back to ChEMBL document CHEMBL4364341, “Radiosensitization of Head and Neck Squamous Cell Carcinoma (HNSCC) by a Podophyllotoxin” (ACS Med Chem Lett, 2019).

Each structure is given as a SMILES string. The source made the active and inactive calls. The calls are words filed in the database; no cut-off is given here.

Experiment [1] relates to FaDu. As to the kind of experiment: Synergistic induction of apoptosis in human FADU cells assessed as increase in caspase at 0.5 uM followed by irradiation with 5 Gy IR incubated for 48 hrs by luminescence based analysis. The format is functional, cell-based.
Experiment [2] concerns FaDu. As to the kind of experiment: Synergistic antiproliferative activity against human FADU cells assessed as fractional inhibition at 0.005 uM preincubated for 1 hr followed by irradiation with 2.5 Gy IR and measured after 6 days by MTT assay (reference value: 0.131). The format is functional. The method in brief:
(§1)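 FaDu or SCC-25 cells were grown in DMEM with 10% FBS at 37 °C and 5% CO2. They were seeded at 1000 cells/well in 96-well plates for 24 h, then dosed with compound (fresh DMSO stock diluted in medium) or vehicle. After 1 h, X-rays were given with a sliding 5 mm lead shield, so one plate held 0, 2.5, 5 and 10 Gy columns. After 6 days, MTT (0.5 mg/mL, 45 min) was added, then DMSO, and A570 was read. Values were normalised to the unirradiated vehicle control. Fractional inhibition = 1 − surviving fraction.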
On the technique in general: Tetrazolium assays rely on reduction of a dye to a coloured formazan, in cell work by metabolically active cells.

In experiment [3] the test system is SCC-25. As to the kind of experiment: Synergistic antiproliferative activity against human SCC25 cells assessed as combination index at 5 uM preincubated for 1 hr followed by irradiation with 2.5 Gy IR and measured after 6 days by MTT assay. Type of experiment: functional. A digest of the protocol: (§2)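 SCC-25 cells grown in DMEM with 10% FBS at 37 °C, 5% CO2, seeded 1000 cells/well in 96-well plates and left 24 h. Drug in DMSO, diluted in complete medium, added 1 h before X-irradiation. A movable 5 mm lead shield gave 0, 2.5, 5 or 10 Gy on one plate. After 6 days, MTT readout at 570 nm. Combination index by Chou–Talalay from viability data.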

In experiment [4] the test system is SCC-25. As to the kind of experiment: Synergistic antiproliferative activity against human SCC25 cells assessed as fractional inhibition at 5 uM preincubated for 1 hr followed by irradiation with 10 Gy IR and measured after 6 days by MTT assay (reference value: 0.347). Type of experiment: functional. The method in brief: (§3)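 SCC-25 cells seeded 1000/well in 96-well plates in DMEM/10% FBS and left 24 h. Drug or vehicle added, then after 1 h X-irradiated to 2.5, 5 or 10 Gy on one plate using a shifted lead shield. Plates incubated 6 days, then MTT (0.5 mg/mL, 45 min), DMSO solubilisation, absorbance at 570 nm. Fractional inhibition = 1 − fraction of surviving cells.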

Experiment [5] relates to FaDu. The experiment in a line: Antiproliferative activity against human FADU cells assessed as fractional inhibition at 0.05 uM after 6 days in absence of irradiation by MTT assay. The format is functional. A digest of the protocol: as §1
Experiment [6] concerns SCC-25. As to the kind of experiment: Synergistic antiproliferative activity against human SCC25 cells assessed as combination index at 0.5 uM preincubated for 1 hr followed by irradiation with 10 Gy IR and measured after 6 days by MTT assay. Type of experiment: functional. The method in brief: as §2
Experiment [7] deals with SCC-25. As to the kind of experiment: Synergistic antiproliferative activity against human SCC25 cells assessed as fractional inhibition at 0.05 uM preincubated for 1 hr followed by irradiation with 5 Gy IR and measured after 6 days by MTT assay (reference value: 0.133). The format is functional. The method in brief:
as §3

In experiment [8] the test system is FaDu. The experiment in a line: Synergistic induction of apoptosis in human FADU cells at 0.5 uM followed irradiation with 5Gy IR incubated for 48 hrs by annexin V FITC and propidium iodide staining based flow cytometry. The format is functional. A digest of the protocol: (§4)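 FaDu or SCC-25 cells, untreated, given 5 Gy IR, drug, or both. Apoptotic cells measured by annexin V flow cytometry 48 h after treatment. Percentage compared with control by t test.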

In experiment [9] the test system is FaDu. The experiment in a line: Induction of apoptosis in human FADU cells assessed as decrease in Bcl2 at 0.5 uM incubated for 48 hrs by immunoblot analysis. Type of experiment: functional, cell-based. The method in brief:
(§5)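 FaDu cells received compound at 0.5 μM, 5 Gy IR, or both. After 48 h, lysates were immunoblotted for NRF2, cyclin B1, CDK1, Bax and Bcl-2. Membranes were then stripped and reprobed for β-actin as the loading control.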
In general terms: A western blot detects proteins with antibodies after separation by electrophoresis.

Experiment [10] concerns SCC-25. As to the kind of experiment: Synergistic antiproliferative activity against human SCC25 cells assessed as fractional inhibition at 0.005 uM preincubated for 1 hr followed by irradiation with 5 Gy IR and measured after 6 days by MTT assay (reference value: 0.133). The format is functional. A digest of the protocol: as §3
The subject of experiment [11] is SCC-25. The experiment in a line: Synergistic antiproliferative activity against human SCC25 cells assessed as fractional inhibition at 5 uM preincubated for 1 hr followed by irradiation with 5 Gy IR and measured after 6 days by MTT assay (reference value: 0.133). Type of experiment: functional. A digest of the protocol: as §3
Experiment [12] deals with FaDu. As to the kind of experiment: Synergistic induction of apoptosis in human FADU cells assessed as decrease in Bcl2 at 0.5 uM followed by irradiation with 5 Gy IR incubated for 48 hrs by immunoblot analysis. Type of experiment: functional, cell-based. A digest of the protocol:
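FaDu cells received drug, 5 Gy IR, or both; vehicle-only controls. Lysates collected after 48 h and immunoblotted with primary antibodies to NRF2, cyclin B1, CDK1, Bax and Bcl-2. Membranes stripped and reprobed for beta-actin as loading control.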

Experiment [13] relates to FaDu. As to the kind of experiment: Synergistic induction of cell cycle arrest in human FADU cells assessed as increase in accumulation at G2/M phase at 0.5 uM followed irradiation with 5Gy IR incubated for 24 hrs by propidium iodide staining based flow cytometry. The format is functional. The method in brief: (§6)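 FaDu or SCC-25 cells, untreated, given 5 Gy IR, drug, or drug plus 5 Gy. Cell-cycle distribution by propidium iodide staining and flow cytometry at 6 h and 24 h after treatment. G0/G1, S and G2/M fractions compared with control by t test.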
On the technique in general: In flow cytometry, cells or beads pass a laser one at a time.

Experiment [14] has as its system SCC-25. As to the kind of experiment: Synergistic antiproliferative activity against human SCC25 cells assessed as combination index at 5 uM preincubated for 1 hr followed by irradiation with 5 Gy IR and measured after 6 days by MTT assay. The format is functional. A digest of the protocol:
as §2

For experiment [15], the system named is SCC-25. As to the kind of experiment: Synergistic antiproliferative activity against human SCC25 cells assessed as fractional inhibition at 0.05 uM preincubated for 1 hr followed by irradiation with 10 Gy IR and measured after 6 days by MTT assay (reference value: 0.347). The format is functional. A digest of the protocol: as §3
The subject of experiment [16] is FaDu. The experiment in a line: Synergistic induction of cell cycle arrest in human FADU cells at 0.5 uM followed by irradiation with 5Gy IR incubated for 6 hrs by propidium iodide staining based flow cytometry. The format is functional. The method in brief: as §6
Experiment [17] deals with FaDu. The experiment in a line: Inhibition of colony formation in human FADU cells incubated for 10 to 14 days by crystal violet staining based assay. The format is functional, cell-based.
Experiment [18] concerns SCC-25. The experiment in a line: Synergistic antiproliferative activity against human SCC25 cells assessed as combination index at 0.005 uM preincubated for 1 hr followed by irradiation with 10 Gy IR and measured after 6 days by MTT assay. Type of experiment: functional. The method in brief: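 Combination index was calculated by the Chou–Talalay median-effect method from the 6-day MTT viability data of the single-plate compound/X-ray (2.5, 5, 10 Gy) design. CI < 1 denotes synergy, CI = 1 additivity and CI > 1 antagonism.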

In experiment [19] the test system is FaDu. The experiment in a line: Induction of cell cycle arrest in human FADU cells assessed as decrease in CDK1 at 0.5 uM incubated for 48 hrs by immunoblot analysis. Type of experiment: functional, cell-based. A digest of the protocol:
as §5

Experiment [20] concerns SCC-25. The experiment in a line: Synergistic antiproliferative activity against human SCC25 cells assessed as fractional inhibition at 0.005 uM preincubated for 1 hr followed by irradiation with 10 Gy IR and measured after 6 days by MTT assay (reference value: 0.347). The format is functional. The method in brief:
as §3

Experiment [21] concerns SCC-25. As to the kind of experiment: Synergistic antiproliferative activity against human SCC25 cells assessed as fractional inhibition at 0.5 uM preincubated for 1 hr followed by irradiation with 5 Gy IR and measured after 6 days by MTT assay (reference value: 0.133). The format is functional. A digest of the protocol:
as §3

For experiment [22], the system named is FaDu. As to the kind of experiment: Synergistic induction of apoptosis in human FADU cells at 0.5 uM followed irradiation with 5Gy IR by annexin V FITC and propidium iodide staining based flow cytometry. Type of experiment: functional, cell-based. Particulars: TDE = time-dependent effect. The method in brief: as §4

For the compound `COc1ccc2c(c1)N(CCO)C1=C(C(=O)OC1)C2c1ccccc1` (configuration not stated), the result in the experiment on FaDu [1], in the experiment with FaDu [9], in the experiment on FaDu [12] and in the experiment with FaDu [19] was Active. The “fractional inhibitory concentration index (FICI)” value worked out at 0.236 with FaDu [2]; 0.71 in the experiment on SCC-25 [4]; 0.186 in the experiment on FaDu [5]; 0.05 in the experiment on SCC-25 [7]; 0.157 with SCC-25 [10]; 0.728 in the experiment on SCC-25 [11]. The “fractional inhibitory concentration index (FICI)” value in the experiment on SCC-25 [15] worked out at 0.379; in the experiment on SCC-25 [20], 0.388; with SCC-25 [21], 0.658. For the same compound, the CI in the experiment with SCC-25 [3] was found to be 1.244; in the experiment on SCC-25 [6] it was 0.663; with SCC-25 [14] it was 0.652; with SCC-25 [18], 1.021. Also, the “fold change (FC)” value came to 3 in the experiment with FaDu [8] and 2 in the experiment on FaDu [13]. The result in the experiment on FaDu [16] was inactive. In the experiment with FaDu [17], this compound came in with an IC50 of 6.5 µM. Further, the Activity entry in the experiment with FaDu [22] was “Tde”.

One may read the IC50 as the point on the concentration scale where inhibition reaches its midpoint. Low readings indicate greater potency in that assay, high ones weaker potency in that assay.
